Our source for the Activity, concentration and inhibition values is ChEMBL document CHEMBL4376888, “Discovery of Potent, Selective, and Direct Acid Sphingomyelinase Inhibitors with Antidepressant Activity” (J Med Chem, 2020).

Activity calls are given as the source filed them. No cut-off for these calls is given here.

The test system of data set [1] is Rattus norvegicus. The data set is described as follows: Antidepressant activity in Sprague-Dawley rat model of reserpine-induced depression assessed as increase in times passing the grid at 6 to 24 mg/kg, ip administered twice daily for 2 weeks measured for 5 mins by open field test. The format is functional, organism-based. The method, boiled down:
(§1)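 Female SD rats (6-8 weeks, 200 g) given reserpine 4 mg/Kg ip daily to induce depression; test agent in 5% DMSO, 2% Tween 80, 5% glucose, ip twice daily for two weeks. Open field: 100×100 cm box, 25 squares, walls about 42 cm, tested 7:30–12:00. Rat placed in central square; centre time, grid crossings, rearing and grooming recorded over 5 min. n=8, mean ± SD.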

Data set [2] deals with Rattus norvegicus. The data set can be described thus: Antidepressant activity in Sprague-Dawley rat model of reserpine-induced depression assessed as increase in frequency of upright at 6 to 24 mg/kg, ip administered twice daily for 2 weeks measured for 5 mins by open field test. In kind it is functional, organism-based. The method, boiled down:
as §1

The nature of data set [3]: Drug concentration in Sprague-Dawley rat brain at 48 mg/kg, ip after 0.5 hrs by LC-MS/MS analysis. The format is ADME, organism-based. As to conditions: read-out: Drug uptake. The gist of the method: (§2)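 Nine female SD rats, three per time point, single ip dose of 48 mg/Kg. At 0.5, 2 and 4 h rats were anesthetized with CO2. Heart blood was taken into EDTA-K2 and centrifuged 1500 g, 10 min, for plasma. Brain was weighed and homogenized 1:5 in 20% methanol-water. LC-MS/MS on a C18 column. Mean of 3.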

Data set [4] addresses T1, Sphingomyelin phosphodiesterase 2 (Homo sapiens) (UniProt O60906).
T1 sequence (whole entry): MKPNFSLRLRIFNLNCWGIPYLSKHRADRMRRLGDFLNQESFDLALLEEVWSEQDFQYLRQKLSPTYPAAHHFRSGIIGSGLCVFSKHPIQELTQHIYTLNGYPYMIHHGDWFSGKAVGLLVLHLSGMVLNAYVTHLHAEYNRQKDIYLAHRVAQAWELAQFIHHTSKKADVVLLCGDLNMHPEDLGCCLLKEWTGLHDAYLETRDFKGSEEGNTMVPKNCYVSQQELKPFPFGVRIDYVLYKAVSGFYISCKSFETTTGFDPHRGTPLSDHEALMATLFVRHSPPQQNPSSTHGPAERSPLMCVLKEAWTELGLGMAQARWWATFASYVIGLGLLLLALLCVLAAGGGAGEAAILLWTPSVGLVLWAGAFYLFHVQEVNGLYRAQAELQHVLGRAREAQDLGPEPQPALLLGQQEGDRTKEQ
The data set can be described thus: Inhibition of neutral sphingomyelinase (unknown origin) at 100 uM using NBD-sphingomyelin as substrate after 30 mins by fluorescence based assay. The method, boiled down: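 Neutral sphingomyelinase assay run as the ASM cell-extract assay (NBD-sphingomyelin, 37 °C, 30 min, chloroform/methanol extraction, TLC, NBD-ceramide fluorescence). Buffer was 200 mM Tris-HCl pH 7.4 with 10 mM MgCl2 and 10 mM dithiothreitol. Tested at 100 μM.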

Data set [5] has as its system Rattus norvegicus. The data set is described as follows: In vivo inhibition of acid sphingomyelinase in Sprague-Dawley rat model of reserpine-induced depression assessed as residual enzyme activity in hippocampus at 24 mg/kg, ip administered twice daily for 2 weeks measured post-last dose by NBD-sphingomyelin substrate-based fluorescence assay (reference value: 73%). The format is functional. The gist of the method: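 Cortex and hippocampus taken from half brain of reserpine-model rats treated ip twice daily for two weeks. Total protein by BCA. ASM assay on 300 μg protein with 4 μg NBD-sphingomyelin, run as the in vitro assay. NBD-ceramide fluorescence on TLC, expressed relative to normal control set at 100%. n=5, mean ± SD.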

Data set [6] can be described thus: Drug concentration in Sprague-Dawley rat plasma at 48 mg/kg, ip after 2 hrs by LC-MS/MS analysis. The format is ADME, organism-based. The gist of the method: as §2
Data set [7] concerns Rattus norvegicus. The data set can be described thus: Antidepressant activity in ip dosed Sprague-Dawley rat model of reserpine-induced depression assessed as increase in sugar consumption treated twice daily for 2 weeks measured after 2 days of […] followed by 20 hrs water depletion and fasting by sugar water preference test. The format is functional, organism-based. The gist of the method:
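Reserpine model (4 mg/Kg ip daily) in female SD rats, treated ip twice daily for two weeks in DMSO/Tween 80/glucose vehicle. Drinking water replaced with 10% sucrose for 48 h, then food and water withheld for 20 h. Rats then given 10% sucrose and intake volume measured. n=8, mean ± SD.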

As to `O=C(NO)c1cc(OCc2ccc(-c3ccc(Cl)cc3)cc2)no1`, the outcome with Rattus norvegicus [1] and with Rattus norvegicus [2] was Active. Also, the concentration at 0.5 h in data set [3] turned out to be 2120 ng/g. Moreover, the inhibition result in data set [4] was “inactive”. The values for the Activity in the data set on Rattus norvegicus [5] and with Rattus norvegicus [7] were 33% and “Dose-dependent effect”, respectively. Besides, in data set [6], the concentration at 2 h worked out at 762 ng/mL.
